Assay results as given in PubChem BioAssay.
Activity calls are given as the source filed them.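 How the source made its calls, unless noted: active means viability loss from added drug above about 55%, and viability with drug at most 40%, in both replicates (limit read from the data, passing the limit was not always enough); inconclusive means both conditions met in only one replicate; inactive means neither replicate meets both conditions.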

Legend:
[1] = reduced viability of SK-BR-3 breast cancer cells – cell-based, 24 h, human, pilot screen (AID 572;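 active means viability at or below 10% of carrier control in both of two separate runs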;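 further: compound exposure lasted between 18 and 24 h rather than exactly 24 h; 100% = carrier-treated control wells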); details: SK-BR-3 viability, CellTiter-Glo luminescence, at 10 µM, stronger effect = lower value
[2] = HUVEC growth inhibition – cell-based, human, primary screen (AID 575;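 active means viability at or below 30% in both replicate assays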;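 further: 100% = median of untreated cell wells with 0.1% DMSO on each plate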); details: HUVEC proliferation, CellTiter-Glo luminescence, 72 h; at 10 µM; stronger effect = lower value
Procedure, shortened: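 Material: primary human umbilical vein endothelial cells / Schedule: 72 h exposure, 37 °C, 5% CO2, 30 min RT equilibration / Signal: ATP-based CellTiter-Glo luminescent read / Read-out basis: percent of median DMSO-control luminescence / Control set: 32 DMSO-only cell-control wells (high), 32 MePR drug-control wells (low) per plate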

[3] = H69AR cell proliferation blockers – human, duplicate replicates, primary screen (AID 580;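 active means viability at or under a set limit in both replicates, limit being median viability minus 3 SD, cut at about 48% in these data, passing the limit was not always enough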;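 further: 100% = mean luminescence of untreated wells and 0% = no signal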); details: H69AR lung tumor cells viability, ATP luminescence, 72 h; at 10 µM; stronger effect = lower value
[4] = MRP1 drug-resistance reversers in H69AR cells – cell-based, doxorubicin co-treatment, pilot screen (AID 601); details: CellTiter-Glo, 72 h, at 10 µM; for differential viability (reversal): stronger effect = higher value
[5] = yeast transport mutant growth inhibition pilot in 384-well plates, post-Golgi transport modulator project (AID 636; in the data active means inhibition above about 31%); details: absorbance 615 nm, about 18 h, stronger effect = higher value
[6] = growth suppression of yeast trafficking mutant, preliminary HTS, modulators of trafficking downstream of Golgi apparatus project, 1536-format plate, OD 615 nm (AID 637; in the data active means inhibition above about 30%); details: yeast transport mutant growth, absorbance 615 nm, 18 h; stronger effect = higher value
[7] = H69AR cells + 2 uM doxorubicin, measured here: viability with 2 uM doxorubicin, stronger effect = lower value
[8] = H69AR cells, compound alone cytotoxicity

Compound | viability [1] | viability [2] | viability [3] | differential viability (reversal) ([4]; H69AR cells + 2 uM doxorubicin) | viability [4, 7] [%] | viability [4, 8] [%] | inhibition [5] | inhibition [6]
Cc1nc2ncnn2c(N2CCC(C(=O)NCC3CCCO3)CC2)c1Cc1ccccc1 (stereo unspecified) | 136% (inactive) | 97.1% (inactive) | 89.5% (inactive) | -6.76% (inactive) | 96.3 | 89.5 | -3.7% (inactive) | -4.55% (inactive)
Cc1cccc(N2C(=O)CC(N(C(=O)c3ccco3)c3cccc(C)c3)C2=O)c1 (stereo unspecified) | 104% (inactive) | 98.8% (inactive) | 98.5% (inactive) | -3.33% (inactive) | 102 | 98.5 | 0% (inactive) | 6.13% (inactive)
Cc1nnc(N(C)C(=O)Cc2ccc3c(c2)OCO3)s1 | 94% (inactive) | 92.6% (inactive) | 94.6% (inactive) | 5.27% (inactive) | 89.3 | 94.6 | 2.47% (inactive) | 8.71% (inactive)
CCOC(=O)C1CSc2[nH]c(=O)sc2C1c1ccccc1 (stereo unspecified) | 100% (inactive) | 117% (inactive) | 93.2% (inactive) | -9.41% (inactive) | 103 | 93.2 | 0.95% (inactive) | -2% (inactive)
COc1ccc(Cl)c(NC(=O)NCCN2CCN(c3ccccc3)CC2)c1 | 102% (inactive) | 107% (inactive) | 90.4% (inactive) | 8.35% (inactive) | 82 | 90.4 | -2% (inactive) | 1.27% (inactive)
CC1=Nn2c(nnc2-c2ccccc2)SC1 | 96% (inactive) | 105% (inactive) | 95.2% (inactive) | 17.6% (inactive) | 77.7 | 95.2 | -0.93% (inactive) | 0% (inactive)
CCCc1c(OCCCCc2nn[nH]n2)ccc(C(C)=O)c1O | 77% (inactive) | 67% (inactive) | 84.4% (inactive) | -20.6% (inactive) | 105 | 84.4 | -1.56% (inactive) | 3% (inactive)
CCOC(=O)c1[nH]c2cc(OC)c(OC)cc2c1NC(=O)C(C)N1CCN(Cc2ccccc2)CC1 (stereo unspecified) | 73% (inactive) | 51.3% (inactive) | 59.2% (inactive) | -6.81% (inactive) | 66.1 | 59.2 | -4.59% (inactive) | -5.09% (inactive)
CCOCC(=O)Nc1c(C(=O)Nc2ccc(OC)cc2OC)oc2ccccc12 | 65.5% (inactive) | 50.9% (inactive) | 48% (active) | -0.305% (inactive) | 48.3 | 48 | -6.62% (inactive) | -3.77% (inactive)
C=CCN1C(=O)C2(/C(=C(\O)c3ccc4c(c3)OCCO4)C(=O)C(=O)N2CCCOC)c2ccccc21 (stereo unspecified) | 109% (inactive) | 96.6% (inactive) | 95.9% (inactive) | 11.2% (inactive) | 84.7 | 95.9 | -8.36% (inactive) | 0.48% (inactive)
Nn1c(SCC(=O)NC2CCCCC2)nnc1-c1ccc(Cl)cc1 | 89% (inactive) | 104% (inactive) | 91.6% (inactive) | 8.96% (inactive) | 82.7 | 91.6 | -6.16% (inactive) | 3.71% (inactive)
Cc1nc2ccccn2c(=O)c1CCN1CCC(C(=O)c2ccc(F)cc2)CC1 | 75% (inactive) | 83.6% (inactive) | 86.3% (inactive) | -15.1% (inactive) | 101 | 86.3 | 1.69% (inactive) | 17.2% (inactive)
CCOC(=O)c1cc(-c2ccccc2)sc1N | 129% (inactive) | 71.1% (inactive) | 81.3% (inactive) | 3.5% (inactive) | 77.8 | 81.3 | -6% (inactive) | -2% (inactive)
COc1cc(CO)cc(-c2cc(CO)cc(OC)c2OC)c1OC | 82% (inactive) | 95.8% (inactive) | 92.5% (inactive) | 1.68% (inactive) | 90.9 | 92.5 | -8.67% (inactive) | -6.91% (inactive)
Cc1cccn2c(=O)c3cc(C#N)c(=NC(=O)c4ccncc4)n(Cc4ccco4)c3nc12 | 110% (inactive) | 64.1% (inactive) | 67% (inactive) | 15.3% (inactive) | 51.7 | 67 | -1.58% (inactive) | 7.74% (inactive)
O=S(=O)(c1cccc(S(=O)(=O)N2CCC(N3CCCCC3)CC2)c1)N1CCOCC1 | 103% (inactive) | 98.9% (inactive) | 93.6% (inactive) | 9.45% (inactive) | 84.2 | 93.6 | -0.78% (inactive) | -2.95% (inactive)
Cn1c(=O)[nH]c(=O)c2c1nc(N1CCOCC1)n2CC(O)COc1ccc2ccccc2c1 (stereo unspecified) | 70% (inactive) | 88.7% (inactive) | 88.3% (inactive) | -1.6% (inactive) | 89.9 | 88.3 | -6.58% (inactive) | -1.82% (inactive)
O=C(NC1CCCCC1NC(=O)c1ccco1)c1ccco1 (stereo unspecified) | 93% (inactive) | 94.2% (inactive) | 90% (inactive) | -4.53% (inactive) | 94.5 | 90 | 0.53% (inactive) | 3.27% (inactive)
COc1cccc(C=Nc2ccc3c(c2)OCCO3)c1O | 115% (inactive) | 79.2% (inactive) | 83% (inactive) | -12% (inactive) | 95 | 83 | 1.95% (inactive) | -0.33% (inactive)

Compound | viability [1] | viability [2] | viability [3] | differential viability (reversal) ([4]; H69AR cells + 2 uM doxorubicin) | viability [4, 7] [%] | viability [4, 8] [%] | inhibition [5] | inhibition [6]
COc1cccc(N2CCN(CC(=O)c3c[nH]c4ccc(OC)cc34)CC2C)c1 (stereo unspecified) | 104% (inactive) | 83.9% (inactive) | 70.4% (inactive) | -11.7% (inactive) | 82.1 | 70.4 | -5.33% (inactive) | -1.45% (inactive)
Cn1c(=O)c2c(nc(NCCNC(=O)c3ccco3)n2Cc2ccccc2Cl)n(C)c1=O | 80% (inactive) | 112% (inactive) | 72.5% (inactive) | 5.75% (inactive) | 66.7 | 72.5 | -7.57% (inactive) | -4.36% (inactive)
CC(OC(=O)CNC(=O)C12CC3CC(CC(C3)C1)C2)C(=O)Nc1ccc(N2CCOCC2)cc1 (stereo unspecified) | 121% (inactive) | 101% (inactive) | 97.2% (inactive) | 2.31% (inactive) | 94.8 | 97.2 | -0.68% (inactive) | -2.55% (inactive)
COC(=O)c1ccc(COc2ccc(C3C4=C(CCCC4=O)Nc4onc(C)c43)cc2)cc1 (stereo unspecified) | 104% (inactive) | 82.3% (inactive) | 94.7% (inactive) | 2.04% (inactive) | 92.7 | 94.7 | -5.19% (inactive) | -3.93% (inactive)
CC1CN(S(=O)(=O)c2ccc(Cl)c(C(F)(F)F)c2)CC(C)O1 (stereo unspecified) | 68% (inactive) | 111% (inactive) | 100% (inactive) | 8.69% (inactive) | 91.8 | 100 | -9.32% (inactive) | 2% (inactive)
COC(=O)c1sc(S(=O)(=O)N2CCN(c3ccccc3)CC2)c(C(=O)OC)c1C | 69% (inactive) | 96.1% (inactive) | 85.6% (inactive) | -1.87% (inactive) | 87.5 | 85.6 | -8.63% (inactive) | 4% (inactive)
CC1CCN(S(=O)(=O)c2ccc(Br)s2)CC1 | 98% (inactive) | 91.1% (inactive) | 87.5% (inactive) | 6.46% (inactive) | 81.1 | 87.5 | -2.6% (inactive) | -1.8% (inactive)
Cc1nc2cc(NC(=O)N3c4ccccc4CC3C)ccc2o1 (stereo unspecified) | 91% (inactive) | 96.2% (inactive) | 86.3% (inactive) | 8.09% (inactive) | 78.2 | 86.3 | -5.6% (inactive) | -13.4% (inactive)
CC(C)(C#N)Nn1cnnc1 | 135% (inactive) | 104% (inactive) | 85.9% (inactive) | -4.76% (inactive) | 90.7 | 85.9 | -4.73% (inactive) | 4.18% (inactive)
COc1cccc(-c2cc(C(=O)Nc3c(C)nn(Cc4ccccc4)c3C)no2)c1 | 158% (inactive) | 82.6% (inactive) | 98.2% (inactive) | 8.66% (inactive) | 89.5 | 98.2 | -5.81% (inactive) | -7.33% (inactive)
Cc1c(C)[n+](=O)c2c(n1[O-])CCCCC2 | 89% (inactive) | 93.5% (inactive) | 96% (inactive) | 9.67% (inactive) | 86.3 | 96 | -1.43% (inactive) | -2.3% (inactive)
Cc1nc2nc(-c3cccnc3)nn2c(C)c1Cl | 109% (inactive) | 87.4% (inactive) | 102% (inactive) | 12.9% (inactive) | 89.2 | 102 | -3.78% (inactive) | -3.27% (inactive)
O=C1c2oc3ccccc3c(=O)c2C(c2cccnc2)N1Cc1ccco1 (stereo unspecified) | 98% (inactive) | 106% (inactive) | 87.8% (inactive) | -0.59% (inactive) | 88.4 | 87.8 | -0.96% (inactive) | -2.36% (inactive)
COCCn1nnnc1C(c1cc2ccc(OC)cc2[nH]c1=O)N1CCc2ccccc2C1 (stereo unspecified) | 89% (inactive) | 90.4% (inactive) | 85.6% (inactive) | -13.3% (inactive) | 98.9 | 85.6 | -1.64% (inactive) | 4.52% (inactive)
CCn1cc(C(=O)NCc2ccco2)c(=O)c2cc(F)c(N3CCN(C(=O)c4ccco4)CC3)cc21 | 94% (inactive) | 62.4% (inactive) | 58.6% (inactive) | 40.8% (inactive) | 17.7 | 58.6 | -7.4% (inactive) | -1.45% (inactive)
CCOc1ccc2[nH]c(O)c(NC(C)=O)c2c1 | 95% (inactive) | 100% (inactive) | 94.8% (inactive) | 0.61% (inactive) | 94.1 | 94.8 | -4.86% (inactive) | 0.91% (inactive)
O=C(Cn1c(=O)n(CC2CCCO2)c(=O)c2ccccc21)c1ccccc1 (stereo unspecified) | 121% (inactive) | 79.1% (inactive) | 81.5% (inactive) | -7.53% (inactive) | 89 | 81.5 | -1.17% (inactive) | 6.39% (inactive)
CN1CCC(=C2c3ccccc3C=Cc3ccccc32)CC1 | 100% (inactive) | 52.6% (inactive) | 82.4% (inactive) | 9.07% (inactive) | 73.4 | 82.4 | -0.65% (inactive) | 1% (inactive)
